Screening data deposited in PubChem by Broad Institute.
NSD2 HMT inh: NSD2 (human) methyltransferase inhibition. NSD2 peptide methylation, AlphaScreen, 120 min. inhibition, % at 12.5 µM. hit rate 0.54% among 310,000. O96028
CDK5 p35 inh: CDK5/p35 (human) kinase inhibition. Q00535+Q15078. Recombinant CDK5/p35, ADP-Glo luminescence, 60 min. inhibition, % at 10 µM. hit rate 0.01% among 330,000. AID 488839;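 active means highest replicate inhibition of at least 50% and at least 75% of replicates reaching 50%; inconclusive means only one of the two criteria met; inactive means both criteria failed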
Target sequence (Q00535 whole entry, looked up): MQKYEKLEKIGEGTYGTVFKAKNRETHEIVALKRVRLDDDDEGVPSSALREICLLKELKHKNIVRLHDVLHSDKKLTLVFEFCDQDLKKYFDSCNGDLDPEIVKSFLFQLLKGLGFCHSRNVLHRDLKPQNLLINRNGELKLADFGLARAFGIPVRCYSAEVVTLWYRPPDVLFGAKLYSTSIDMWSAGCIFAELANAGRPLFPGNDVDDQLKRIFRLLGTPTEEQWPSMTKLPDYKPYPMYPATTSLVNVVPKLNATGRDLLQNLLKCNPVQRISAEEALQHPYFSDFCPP
Target sequence (Q15078 whole entry, looked up): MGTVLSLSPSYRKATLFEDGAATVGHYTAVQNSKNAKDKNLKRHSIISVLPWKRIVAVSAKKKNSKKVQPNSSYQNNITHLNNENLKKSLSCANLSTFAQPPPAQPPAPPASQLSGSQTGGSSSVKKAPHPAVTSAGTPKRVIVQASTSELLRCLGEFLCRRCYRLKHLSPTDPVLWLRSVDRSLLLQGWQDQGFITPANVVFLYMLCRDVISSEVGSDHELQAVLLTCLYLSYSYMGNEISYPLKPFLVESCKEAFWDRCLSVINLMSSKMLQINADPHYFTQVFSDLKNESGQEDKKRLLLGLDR
SR-BI HDL uptake: inhibitors of mouse SR-BI mediated HDL lipid uptake. inhibition, % at 12.5 µM. AID 488896. Q61009. hit rate 0.96% among 320,000. ldlA[mSR-BI] CHO cells, DiI-HDL uptake fluorescence, 3 h;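 active means mean replicate inhibition of at least 70% and a set share of replicates each scoring 70 or more; inconclusive means meets just one of the two criteria; inactive means fails both criteria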
DYRK1A inh: inhibitors of rat Dyrk1A kinase; hit rate 0.43% among 310,000; inhibition, % at 12.5 µM; Q63470; ADP-Glo luminescence, NFATc1 peptide
SR-BI uptake up: SR-BI HDL lipid transfer activation; activation, % at 12.5 µM; hit rate 0.096% among 320,000; AID 504775; CHO ldlA[mSR-BI] cells, DiI-HDL uptake fluorescence, 3 h; 100 = double the neutral-control signal;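 active means mean replicate activation of at least 60% and every replicate at or above 60%; inconclusive means mean or all-replicate condition met, but not both; inactive means mean below 60% and not all replicates reaching 60%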
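Material: SR-BI-overexpressing, LDLR-lacking CHO cells | Dosing: Single compound concentration, delivered by pin transfer | Probe or stimulus: Labelled HDL, 10 µg/mL | Signal: Bottom-read cell fluorescence after medium removal, ex 550/em 595 nm | Schedule: 3 h, 37 °C | Evaluation: HDL uptake via cellular fluorescence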
dFosB act: activators of mouse delta FosB homodimer; purified delta FosB, TAMRA-CDK5 oligo fluorescence polarization; percent of positive-control signal above neutral wells; P13346; hit rate 0.99% among 340,000; activation, % at 25 µM; AID 493131;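 active means mean activation above about 17%, with every replicate also reaching it, limit read from the data, passing the limit was not always enough; inconclusive means only one of the two conditions met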
Each line names hits and unclear results; the compound was inactive in the other large screens. A selection: hits, their analogues and other compounds. The true share with any hit is near 2.5%. Unless noted, no stated cut-off is given here; in the data, active means inhibition above about 50%; inactive means the rest.

COc1ccc(-c2cc(C(=O)Nc3c(C)n(C)n(-c4ccccc4)c3=O)c3ccccc3n2)c(OC)c1	none
COc1ccc(C(OC(=O)c2ccco2)C(=O)NC2CCCCC2)cc1OC (centres undefined)	SR-BI uptake up 336
CCC1CCCCN1CCCNC(=O)Cn1ncc2c(C)n(Cc3ccccc3Cl)c(C)c2c1=O (centres undefined)	none (no result: NSD2 HMT inh)
COc1ccc(NC(=O)c2oc3ccccc3c2NC(=O)c2ccco2)c(OC)c1	none
C(=NN=C(NN=Cc1cccs1)NN=Cc1cccs1)c1cccs1	dFosB act 21 (no result: NSD2 HMT inh)
O=c1[nH]c(SCc2ccccc2)nc2c1cnn2-c1ccc(F)cc1	none (no result: NSD2 HMT inh)
NNC(=O)c1oc2nc(-c3ccc(Cl)cc3)cc(-c3ccccc3)c2c1N	SR-BI HDL uptake 106.1
CN1CCN(C(=O)/C(=C/c2cccc([N+](=O)[O-])c2)NC(=O)c2ccccc2)CC1	none
COc1ccc(N2CCN(C(=O)Cn3nnc(-c4ccccc4N)n3)CC2)cc1	SR-BI HDL uptake 82.6
COc1ccc(C)c2sc(N(CCCN(C)C)C(=O)c3ccc(S(=O)(=O)N4CCc5ccccc5C4)cc3)nc12	dFosB act 69.7
Cc1ccc(NC(=O)NCC2CCN(Cc3cccc(Cl)c3)CC2)cc1Cl	dFosB act 20
C[C@]12C(=O)N(c3ccc(Br)cc3)C(=O)N1[C@@H]1c3ccccc3OC[C@@H]1[C@H]2c1ccccc1	SR-BI HDL uptake 75 (no result: NSD2 HMT inh)
COc1ccc(-c2nnc(-c3cc(OC)c(OC)c(OC)c3)o2)cc1OC	SR-BI HDL uptake 76.4
Cc1ccc(-c2c(C(=O)N/N=C/c3ccc(OC(C)C)cc3)nnn2-c2nonc2N)cc1	SR-BI HDL uptake 78.0
CC1C/C(=N\NC(N)=S)c2cc(Cl)ccc2S1 (centres undefined)	SR-BI HDL uptake 80.1
CCOc1ccc(NC(=O)CN(C)C(=O)C2CC(=O)N(c3cccc(SC)c3)C2)cc1OCC (centres undefined)	SR-BI HDL uptake 72.1
COc1ccc(NC(=O)C2(c3ccc(NC(=O)c4ccc(OC)c(OC)c4)cc3)CCCC2)cc1	none
O=C(C1=C[C@@H](c2ccc(Br)cc2)C[C@@H](OCc2ccc(CO)cc2)O1)N1CCN(Cc2ccccc2)CC1	SR-BI uptake up 63 (no result: NSD2 HMT inh)
O=C(Cn1c(=O)oc2cc(S(=O)(=O)N3CCCCCC3)ccc21)NC1CCCCCCC1	none (no result: NSD2 HMT inh)
Cc1ccc(/C=c2/sc3n(c2=O)CCCN=3)o1	none
COc1ccc(OC)c(/C=N/N2CCN(c3ccc(Cl)cc3)CC2)c1	SR-BI uptake up 148.3
CN(c1ccccc1)S(=O)(=O)c1ccc(NC(=O)c2ccccc2)cc1	none
CC(C)=C1CCC(C)CC1=NNC(N)=S (centres undefined)	none (no result: DYRK1A inh)
CC1CCc2c(sc(NC(=O)c3ccc(-c4ccccc4[N+](=O)[O-])o3)c2C#N)C1 (centres undefined)	SR-BI HDL uptake 90
C/C(=N\NC(=O)c1nnn(-c2nonc2N)c1CSc1ccccc1)c1cccnc1	none
COc1ccc(-c2cc(C(=O)Nc3sc4c(c3C#N)CCCC4)c3ccccc3n2)cc1OC	SR-BI HDL uptake 85
COC(=O)c1cc(OC)c(OC)cc1NC(=O)c1cccc(C)c1	SR-BI HDL uptake 81
CCC(C)C(=O)N1c2ccccc2C(=C2SC(C(=O)OC)=C(C(=O)OC)S2)C(=S)C1(C)C (centres undefined)	SR-BI HDL uptake 89
COc1ccc(Cl)cc1Nc1nc(N)c2ccccc2n1	none
Cc1noc(NS(=O)(=O)c2ccc(NC(=O)c3ccc(Cl)c(S(=O)(=O)N(C)c4ccccc4)c3)cc2)c1C	none
COc1ccc(CCNC(=O)c2ccc(-c3cccc([N+](=O)[O-])c3)o2)cc1OC	SR-BI HDL uptake 72
CCOc1cc(-c2nnc(-c3ccco3)o2)cc(OCC)c1OCC	SR-BI HDL uptake 77
COc1cc(C)ccc1S(=O)(=O)N1CCN(C23CC4CC(CC(C4)C2)C3)CC1	SR-BI HDL uptake 76.7
COc1cc(/C=C2\NC(=S)N(C)C2=O)ccc1OCc1ccccc1F	SR-BI HDL uptake 77
C/C(C=NNC(=O)c1cc(-c2ccc(Cl)cc2)n[nH]1)=C\c1ccccc1	none (no result: CDK5 p35 inh, SR-BI HDL uptake, DYRK1A inh, SR-BI uptake up, dFosB act)
COc1cc2nc(N3CCNCC3)nc(N)c2cc1OC	none
Cc1cc(=O)c2c(o1)C(=O)c1occc1C2=O	NSD2 HMT inh 139 (no result: DYRK1A inh)
COc1cc2c(cc1OC)CN(C(=O)CNS(=O)(=O)c1ccc(C)c(C)c1)CC2	none (no result: SR-BI HDL uptake, SR-BI uptake up)
COc1cc(-c2noc(-c3cccc(Cl)c3)n2)cc(OC)c1OC	SR-BI HDL uptake 75.8
CCOc1ccc(CCNC(=O)C2CCN(c3nn4c(=O)cc(C)nc4s3)CC2)cc1OCC	SR-BI HDL uptake 72.0
CCOC(=O)C1CCN(C(=O)c2ccc(OCC(=O)Nc3cccc(C(F)(F)F)c3)c(OC)c2)CC1	SR-BI HDL uptake inconclusive
CCN(CC)c1ccc(/C=C(/C#N)c2nc3ccc(C)cc3[nH]2)c(OC(C)C)c1	SR-BI HDL uptake 102
CCOc1cc(C(=O)Nc2cc(C(=O)OC)ccc2C)ccc1OCC(=O)N1CCOCC1	SR-BI HDL uptake 73 (no result: DYRK1A inh)
COc1cccc(C(NC(C)=O)c2nc(-c3ccccc3C)cs2)c1 (centres undefined)	none (no result: CDK5 p35 inh, SR-BI HDL uptake, DYRK1A inh, SR-BI uptake up, dFosB act)
COc1ccc(-c2cc(C(=O)N/N=C/c3ccc(OC)c(COCC(F)(F)C(F)F)c3)c3ccccc3n2)c(OC)c1	SR-BI HDL uptake 80
Cn1nc(C(=O)Nc2cc(Cl)ccc2N2CCCC2)c2ccccc2c1=O	SR-BI HDL uptake 93
CCOc1cc(-c2nc(-c3ccccc3OC)no2)cc(OCC)c1OCC	SR-BI HDL uptake 80
O=C(CN1CCCC1)Nc1ccc(OCc2ccccc2)cc1	none
COc1ccc(NC(=O)CCCN2C(=O)/C(=C\c3ccco3)SC2=S)cc1	none
Cc1c(NC(=O)c2cc(-c3ccccc3)nc3ccccc23)c(=O)n(-c2ccccc2)n1C	SR-BI HDL uptake 77
CCNc1nc(NCC)n2c(SCC(=O)Nc3ccc(C)c(C)c3)nnc2n1	none
COc1cccc(C(O)c2ncc(-c3cccc4ccccc34)[nH]2)c1 (centres undefined)	none (no result: CDK5 p35 inh, SR-BI HDL uptake, DYRK1A inh, SR-BI uptake up, dFosB act)
CC1=NN(C(=O)c2ccc(Br)cc2)C(O)(C(F)(F)OC(F)(F)F)C1 (centres undefined)	SR-BI HDL uptake 78
Cc1ccc(CS(=O)(=O)c2cn(CC(=O)Nc3ccon3)c3ccccc23)cc1	none
Cc1cc(C)c(NC(=O)Nc2ccccc2)c(Cl)c1	none
O=c1[nH]n(-c2ccccc2)c(=O)cc1Cl	none
O=C(c1ccccc1F)N(Cc1ccc2c(c1)OCO2)Cc1cc2cc3c(cc2n2nnnc12)OCO3	SR-BI HDL uptake 72 (no result: SR-BI uptake up)
COc1ccc(-c2cc(C(=O)Nc3c(C)n(C)n(-c4ccccc4)c3=O)c3ccccc3n2)cc1OC	SR-BI HDL uptake 92
COc1ccc(/C(C)=N/NC(=O)c2ccc(CSc3cccc4cccnc34)cc2)cc1OC	SR-BI HDL uptake 90.1
COc1ccc(-c2nnn(CC(=O)N(C3CCCC3)C(C)C(=O)NC3CCCC3)n2)cc1OC (centres undefined)	none
